pIC50: −log10 of the molar value. The source made the active and inactive calls.
Key:
[1] = system: HCT-116; assay: Induction of mitochondrial fission in human HCT-116 cells assessed as decrease in DRP1 phosphorylation at S637 after 8 to 24 hrs by immunoblotting analysis; type: functional, cell-based; settings: dose 0.5-1 µM, time 8-24 hrs
Procedure, shortened: (§1)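 Immunoblot in HCT116 cells: p-DRP1 S616, p-DRP1 S637, DRP1, Mitofusin1, Mitofusin2 and MFF over time (0, 8, 16, 24 h); p-DRP1 S616, S637, DRP1, Mitofusin1 and OPA at 0.5 and 1 μM. β-Actin loading control.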

[2] = system: HCT-116; assay: Induction of mitochondrial fission in human HCT-116 cells assessed as decrease in DRP1 phosphorylation at S637 at 0.5 to 1 uM by immunoblotting analysis; type: functional, cell-based; settings: dose 0.5-1 µM, time 8-24 hrs, TDE = time-dependent effect; procedure, shortened: as §1
[3] = system: HCT-116; assay: Induction of apoptosis in human HCT-116 cells assessed as decrease in cleavage of caspase 3 at 1 uM pretreated with NAC for 1 hr followed by compound addition and measured after 16 hrs by immunoblotting analysis; type: functional, cell-based
Procedure, shortened: (§2)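 HCT116 cells pretreated 1 h with 5 mM NAC, then 1 μM compound 16 h; immunoblot for cleaved caspase 3 and PARP1, β-actin loading control.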

[4] = system: HCT-116; assay: Induction of mitochondrial fusion in human HCT-116 cells assessed as change in Mitofusin level at 0.5 to 1 uM incubated for 8 to 24 hrs by immunoblotting analysis; type: functional, cell-based; settings: dose 0.5-1 µM, time 8-24 hrs; procedure, shortened: as §1
[5] = system: HCT-116; assay: Induction of ROS generation in human HCT-116 cells incubated for 16 hrs by CellROX Red staining based confocal microscope analysis; type: functional, cell-based; settings: dose 0.5-1 µM
Procedure, shortened: (§3)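 HCT116 cells treated 16 h with compound (0.5 or 1 μM where dosed); stained 30 min with MitoTracker Deep Red FM (membrane potential) or CellROX Red FM (ROS); confocal imaging; mean fluorescence intensity quantified from five fields.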

[6] = system: HCT-116; assay: Induction of ROS generation in mitochondria of human HCT-116 cells at 1 uM preincubated with MitoTEMPO for 1 hr followed by compound addition and measured after 16 hrs by MitoSOX Red staining based confocal microscope analysis; type: functional, cell-based
Procedure, shortened: (§4)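 HCT116 cells pretreated 1 h with 10 μM MitoTEMPO, then compound 1 μM for 16 h. Mitochondrial superoxide by MitoSOX Red confocal imaging, intensity quantified; cytotoxicity by LIVE/DEAD kit (Calcein-AM live, EthD-1 dead), percentage dead cells quantified.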

[7] = system: HCT-116; assay: Induction of ROS generation in mitochondria of human HCT-116 cells assessed as number of dead cells at 1 uM preincubated with MitoTEMPO for 1 hr followed by compound addition and measured after 16 hrs by Calcein-AM/EthD-1 staining based confocal microscope analysis; type: functional, cell-based; procedure, shortened: as §4
[8] = system: HCT-116; assay: Induction of mitochondrial fission in human HCT-116 cells assessed as increase in DRP1 phosphorylation at S616 after 8 to 24 hrs by immunoblotting analysis; type: functional, cell-based; settings: dose 0.5-1 µM, time 8-24 hrs; procedure, shortened: as §1
[9] = system: HCT-116; assay: Induction of ROS production in human HCT-116 cells assessed as altered mitochondrial architecture at 1 uM pretreated with NAC for 1 hr followed by compound addition and measured after 16 hrs by MitoTracker Deep Red staining based confocal microscopy analysis; type: functional, cell-based
Procedure, shortened: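 HCT116 cells pretreated 1 h with or without 5 mM NAC, then 1 μM compound 16 h; MitoTracker Deep Red FM staining 30 min; confocal imaging of mitochondrial morphology with quantification.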

[10] = system: HCT-116; assay: Induction of ROS generation in human HCT-116 cells at 1 uM preincubated for 16 hrs followed by Mdivi1 addition for 8 hrs by CellROX Red staining based confocal microscopy analysis; type: functional, cell-based
[11] = system: HCT-116; assay: Induction of mitochondrial fission in human HCT-116 cells assessed as increase in DRP1 phosphorylation at S616 at 1 uM preincubated with NAC for 1 hr followed by compound addition and measured after 16 hrs by immunoblotting analysis; type: functional, cell-based
Procedure, shortened: (§5)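 Immunoblot of p-DRP1 S616 and p-DRP1 S637 in HCT116 cells pretreated 1 h with or without 5 mM NAC, then 1 μM compound 16 h.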

[12] = system: HCT-116; assay: Induction of mitochondrial membrane potential loss in human HCT-116 cells incubated for 16 hrs by mitotracker red staining based confocal microscope analysis; type: functional, cell-based; settings: dose 0.5-1 µM; procedure, shortened: as §3
[13] = system: HCT-116; assay: Induction of ROS generation in mitochondria of human HCT-116 cells transfected with mito-GFP at 1 uM incubated for 16 hrs by CellROX Red staining based confocal microscope analysis; type: functional, cell-based
Procedure, shortened: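 HCT116 cells transfected with CellLight Mitochondria-GFP, treated 1 μM for 16 h, stained with CellROX Red FM 30 min; confocal imaging; colocalization of GFP and CellROX Red intensities quantified.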

[14] = system: HCT-116; assay: Induction of mitochondrial fission in human HCT-116 cells assessed as increase in DRP1 phosphorylation at S616 at 0.5 to 1 uM by immunoblotting analysis; type: functional, cell-based; settings: dose 0.5-1 µM, time 8-24 hrs, TDE = time-dependent effect; procedure, shortened: as §1
[15] = system: HCT-116; assay: Induction of apoptosis in human HCT-116 cells assessed as decrease in cleavage of PARP at 1 uM pretreated with NAC for 1 hr followed by compound addition and measured after 16 hrs by immunoblotting analysis; type: functional, cell-based; procedure, shortened: as §2
[16] = system: HCT-116; assay: Induction of mitochondrial fission in human HCT-116 cells assessed as decrease in DRP1 phosphorylation at S637 at 1 uM preincubated with NAC for 1 hr followed by compound addition and measured after 16 hrs by immunoblotting analysis; type: functional, cell-based; procedure, shortened: as §5
[17] = system: HCT-116; assay: Induction of mitochondrial fusion in human HCT-116 cells assessed as change in MFF level at 0.5 to 1 uM incubated for 8 to 24 hrs by immunoblotting analysis; type: functional, cell-based; settings: dose 0.5-1 µM, time 8-24 hrs; procedure, shortened: as §1
[18] = system: HCT-116; assay: Induction of mitochondrial membrane potential loss in human HCT-116 cells at 1 uM preincubated for 16 hrs followed by Mdivi1 addition and measured after 8 hrs by MitoTracker Deep Red staining based confocal microscopy analysis; type: functional, cell-based
Procedure, shortened: (§6)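 HCT116 cells treated 1 μM for 16 h; DRP1 inhibited with 25 μM Mdivi-1 for 8 h. Staining 30 min with CellROX Red FM, MitoTracker Deep Red FM and LIVE/DEAD reagents; confocal imaging; mean fluorescence intensity from five fields.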

[19] = system: HCT-116; assay: Anticancer activity against human HCT-116 cells assessed as inhibition of cell viability incubated for 16 hrs by MTT assay; type: functional, cell-based; settings: HCT-116, 16 h
[20] = system: HCT-116; assay: Induction of apoptosis in human HCT-116 cells assessed as decrease in cleavage of caspase 3 at 1 uM preincubated for 16 hrs followed by Mdivi1 addition and measured after 8 hrs by immunoblotting analysis; type: functional, cell-based
Procedure, shortened: (§7)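 HCT116 cells treated 1 μM for 16 h, post-treated with 25 μM Mdivi-1 for 8 h; immunoblot for cleaved caspase 3 and PARP1, β-actin loading control.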

[21] = system: HCT-116; assay: Induction of apoptosis in human HCT-116 cells assessed as increase in JNK1 phosphorylation at 1 uM preincubated with NAC for 1 hr followed by compound addition and measured after 16 hrs by immunoblotting analysis; type: functional, cell-based
Procedure, shortened: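 Immunoblot of p-JNK and JNK in HCT116 cells pretreated 1 h with or without 5 mM NAC before compound treatment; β-actin loading control.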

[22] = Cytotoxicity against HEK293 cells assessed as reduction in cell viability incubated for 16 hrs by MTT assay; type: toxicity, cell-based; settings: human
[23] = system: HCT-116; assay: Induction of apoptosis in human HCT-116 cells assessed as increase in p-38 phosphorylation at 1 uM preincubated with selonsertib for 1 hr followed by compound addition and measured after 16 hrs by immunoblotting analysis; type: functional, cell-based
Procedure, shortened: (§8)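 Immunoblot of p-JNK, p-p38 and p38 in HCT116 cells pretreated 1 h with or without 50 μM selonsertib before compound treatment; β-actin loading control.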

[24] = system: HCT-116; assay: Induction of ROS production in human HCT-116 cells assessed as deterioration of mitochondrial length and area at 1 uM incubated for 16 hrs in presence of CellLight Mitochondria-GFP by confocal microscopy analysis; type: functional, cell-based
Procedure, shortened: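 HCT116 cells transfected with CellLight Mitochondria-GFP, treated 1 μM for 16 h; confocal images quantified for mitochondrial length and area.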

[25] = system: HCT-116; assay: Induction of apoptosis in human HCT-116 cells assessed as increase in JNK phosphorylation at 1 uM incubated for 16 hrs by immunoblotting analysis; type: functional, cell-based
Procedure, shortened: (§9)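 Immunoblot of p-JNK, JNK, p-p38 and p38 in HCT116 cells after 1 μM compound for 16 h; β-actin loading control.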

[26] = system: HCT-116; assay: Induction of mitochondrial fission in human HCT-116 cells assessed as appearance of mitochondrial puncta at 1 uM incubated for 14 hrs by Mitotracker Red staining based time-lapse microscopy analysis; type: functional, cell-based
Procedure, shortened: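 Time-lapse microscopy with MitoTracker Red over 14 h of treatment in HCT116 cells; size of mitochondrial puncta measured as fission read-out.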

[27] = system: HCT-116; assay: Induction of apoptosis in human HCT-116 cells assessed as increase in p-38 phosphorylation at 1 uM incubated for 16 hrs by immunoblotting analysis; type: functional, cell-based; procedure, shortened: as §9
[28] = system: HCT-116; assay: Induction of apoptosis in human HCT-116 cells assessed as increase in JNK1 phosphorylation at 1 uM preincubated with selonsertib for 1 hr followed by compound addition and measured after 16 hrs by immunoblotting analysis; type: functional, cell-based; procedure, shortened: as §8
[29] = system: HCT-116; assay: Induction of apoptosis in human HCT-116 cells assessed as number of dead cells at 1 uM preincubated for 16 hrs followed by Mdivi1 addition and measured after 8 hrs by Calcein-AM/EthD-1 staining based confocal microscope analysis; type: functional, cell-based; procedure, shortened: as §6
[30] = system: HCT-116; assay: Induction of apoptosis in human HCT-116 cells assessed as decrease in cleavage of PARP at 1 uM preincubated for 16 hrs followed by Mdivi1 addition and measured after 8 hrs by immunoblotting analysis; type: functional, cell-based; procedure, shortened: as §7
[31] = system: HCT-116; assay: Induction of apoptosis in human HCT-116 cells assessed as number of dead cells at 1 uM preincubated with selonsertib for 1 hr followed by compound addition and measured after 16 hrs by Calcein-AM/EthD-1 staining based confocal microscope analysis; type: functional, cell-based
[32] = system: HCT-116; assay: Induction of mitochondrial fusion in human HCT-116 cells assessed as change in OPA1 level at 0.5 to 1 uM incubated for 8 to 24 hrs by immunoblotting analysis; type: functional, cell-based; settings: dose 0.5-1 µM, time 8-24 hrs; procedure, shortened: as §1

C/C=C/C/C(C)=C\[C@H]1C/C=C/C=C/C[C@H](C)/C=C(\C)[C@@H](OC)CCC[C@@H](O)CC(=O)O1
23.7 µM: IC50 at 16 h [22]
7.00: pIC50 [19]
inactive: Activity [4] | Activity [6] | Activity [7] | Activity [9] | Activity [10] | Activity [11] | Activity [16] | Activity [17] | Activity [18] | Activity [20] | Activity [21] | Activity [23] | Activity [28] | Activity [29] | Activity [30] | Activity [31] | Activity [32]
active: Activity [1] Dose-Dependent Effect | Activity [2] Tde | Activity [3] | Activity [5] Dose-Dependent Effect | Activity [8] Dose-Dependent Effect | Activity [12] Dose-Dependent Effect | Activity [13] | Activity [14] Tde | Activity [15] | Activity [24] | Activity [25] | Activity [26] | Activity [27]

CCCCC[C@H]1C/C=C/C=C/C[C@H](C)/C=C(\C)[C@@H](OC)C/C=C/[C@@H](O)CC(=O)O1
14.3 µM: IC50 at 16 h [22]
5.09: pIC50 [19]

From ChEMBL document CHEMBL5634186, “Structure-Activity Relationship Study of Biselyngbyolide B Reveals Mitochondrial Fission-Induced Cytotoxicity in Cancer” (ACS Med Chem Lett, 2024)
